Results collected from several papers.
Each line is one published result; the experiments were not run side by side.
Target: MAP/microtubule affinity-regulating kinase 4 (MARK4, Homo sapiens, UniProt Q96L34)
Residues used in one study (Q96L34 1-752): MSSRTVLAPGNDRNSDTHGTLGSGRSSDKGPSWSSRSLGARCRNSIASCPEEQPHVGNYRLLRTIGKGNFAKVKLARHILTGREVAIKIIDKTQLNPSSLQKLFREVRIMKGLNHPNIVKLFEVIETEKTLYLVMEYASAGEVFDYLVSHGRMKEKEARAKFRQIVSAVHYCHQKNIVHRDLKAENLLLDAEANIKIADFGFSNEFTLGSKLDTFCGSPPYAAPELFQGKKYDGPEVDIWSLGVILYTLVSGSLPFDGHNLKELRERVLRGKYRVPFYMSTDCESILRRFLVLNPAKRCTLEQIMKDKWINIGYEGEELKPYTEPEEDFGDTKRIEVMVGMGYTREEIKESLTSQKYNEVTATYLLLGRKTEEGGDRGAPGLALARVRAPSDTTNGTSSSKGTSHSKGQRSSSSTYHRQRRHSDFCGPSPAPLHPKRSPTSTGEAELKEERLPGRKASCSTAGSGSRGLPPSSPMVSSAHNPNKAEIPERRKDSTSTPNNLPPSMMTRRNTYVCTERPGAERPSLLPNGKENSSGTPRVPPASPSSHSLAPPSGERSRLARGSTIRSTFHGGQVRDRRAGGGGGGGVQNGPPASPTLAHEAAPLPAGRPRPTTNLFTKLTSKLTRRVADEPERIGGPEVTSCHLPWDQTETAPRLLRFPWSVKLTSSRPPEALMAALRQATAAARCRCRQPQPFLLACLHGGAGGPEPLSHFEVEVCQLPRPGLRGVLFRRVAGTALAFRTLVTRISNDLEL

| SMILES | effect on | technique | concentration | remaining binding |
| --- | --- | --- | --- | --- |
| CN(C)c1nccc(-c2cnn3ncccc23)n1 | binding |  | 1 µM | 100% |
| CC(=O)Nc1c(C(C)=O)c(=O)n(C)c2nc(-c3ccc(Cl)cc3Cl)c(-c3ccc(Cl)cc3)cc12 | cell-free assay | competition with immobilised ligand | 1 µM | 100% |
| CN(C)c1nccc(-c2cnc3ncccn23)n1 | binding |  | 1 µM | 93% |
| O=C(c1ccc(Nc2nccc(-c3cc4ccccc4s3)n2)cc1)N1CCC(N2CCCC2)CC1 | binding | competition with immobilised ligand | 1 µM | 84% |
| O=C(Nc1c[nH]nc1C(=O)NC1CCNCC1)c1cc(F)cc(F)c1 | binding | competition with immobilised ligand | 1 µM | 100% |
| O=C(O)c1cc(-c2ccc(C3CCNCC3)cc2)c2ccc(-c3ccc(C(F)(F)F)cc3)cc2c1 | cell-free assay | competition with immobilised ligand | 1 µM | 100% |
| CCN1CCN(Cc2ccc(C(=O)Nc3ccc(C)c(Oc4ccc5c(c4)CC(=O)N5)c3)cc2C(F)(F)F)CC1 | binding | competition with immobilised ligand | 1 µM | 88% |
| CC1CCCN1c1nccc(-c2cnn3ncccc23)n1 (centres unmarked) | binding |  | 1 µM | 98% |
| Nc1ncc2c(n1)-c1c([nH]c3ccc(C#CC4CC4)cc13)CCCC2 | binding | competition with immobilised ligand | 1 µM | 100% |
| COc1cnc(Nc2cccc(S(N)(=O)=O)c2)nc1N1CCN(c2ccccc2)CC1 | binding | competition with immobilised ligand | 1 µM | 86% |
| COc1ccc2c(O[C@@H]3C[C@H]4C(=O)N[C@]5(C(=O)O)CC5/C=C\CCCCC[C@H](NC(=O)OC5CCCC5)C(=O)N4C3)cc(-c3csc(NC(=O)C(C)C)n3)nc2c1C (some centres unmarked) | cell-free assay | competition with immobilised ligand | 1 µM | 99% |
| FC(F)(F)Oc1cccc(-c2cnc3ccc(-c4ccncc4)nn23)c1 | cell-free assay | competition with immobilised ligand | 5 µM | 80% |
| O=C1CCc2cc(Nc3cc(OC4CCOCC4)c([N+](=O)[O-])cc3Cl)ccc2N1 | cell-free assay | competition with immobilised ligand | 1 µM | 100% |
| O=C(c1ccc(Nc2ncc(Cl)c(-c3cc4ccccc4s3)n2)cc1)N1CCC(N2CCCC2)CC1 | binding | competition with immobilised ligand | 1 µM | 28% |
| F[C@@H]1CCN(c2nccc(-c3cnn4ncccc34)n2)C1 | binding |  | 1 µM | 100% |
| FC(F)(F)c1ccc2c(c1)nc(-c1cccnc1)n2C1CC1 | cell-free assay | competition with immobilised ligand | 1 µM | 100% |
| c1cnn2ncc(-c3ccnc(N4CCC45COC5)n3)c2c1 | binding |  | 1 µM | 84% |
| COc1cc(-c2cn(C3CCc4ccccc4N(CC(F)(F)F)C3=O)nn2)ccc1-n1ccc(C)n1 (centres unmarked) | cell-free assay | competition with immobilised ligand | 1 µM | 100% |
| O=C(NCCCN1CCOCC1)c1ccc(Nc2nccc(-c3cc4ccccc4s3)n2)cc1 | binding | competition with immobilised ligand | 1 µM | 60% |
| N[C@H]1CCN(c2nccc(-c3cnn4ncccc34)n2)C1 | binding |  | 1 µM | 100% |
